Active and inactive are the calls of the source. The rule behind the calls is not given here.

Consider 3 compounds from ChEMBL document CHEMBL4257469, “Deciphering the role of hydrophobic and hydrophilic bile acids in angiogenesis using in vitro and in vivo model systems” (Medchemcomm, 2017).

Series [1] has as its system HUVEC. Put plainly: Cytotoxicity against HUVEC assessed as reduction in cell death up to 12.5 uM after 24 hrs by MTT assay. The conditions noted are these: human. The format is cell-based. In a few lines:
(§1)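 HUVECs (passages 2–5, complete EBM-2) seeded at 5 × 10³ cells/well and left 24 h to adhere. Serum-starved 4 h, then exposed to bile acids (serial dilutions, 100 to 6.25 μM) in complete medium for 24 h. MTT added for 4 h at 37 °C, formazan dissolved in DMSO, absorbance read at 550 nm. Run in triplicate; three independent experiments.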
(In general: Formazan colour is commonly taken as a measure of viable cells.)

Series [2] has as its system HUVEC. Put plainly: Antiangiogenic activity in HUVEC assessed as inhibition of endothelial tube formation at 25 uM after overnight incubation by inverted microscopic analysis. The format is functional, cell-based. The note with it: Homo sapiens. The method, boiled down: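 HUVECs at passages 2–5 were seeded at 2 × 10^5 cells per well on a gelled basement membrane matrix, made as Matrigel mixed 1:1 with plain EBM-2. Bile acids were added at 12.5 and 25 μM, with DMSO as vehicle control, and cells were treated overnight. Bright-field images were taken at 10× from five fields per well. Nodes and tube lengths were quantified. Runs were in triplicate; statistics by one-way ANOVA (Dunnett).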

The test system of series [3] is HUVEC. Put plainly: Cytotoxicity against HUVEC assessed as reduction in cell viability at 6.25 to 100 uM after 24 hrs by MTT assay. The format is cell-based. The note with it: human. The method, boiled down:
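HUVECs at passages 2–5 were seeded at 5 × 10^3 cells per well in complete EBM-2 and allowed to adhere for 24 h. They were serum-starved 4 h, then given serially diluted bile acids (100 to 6.25 μM) in complete medium for 24 h. MTT was added for 4 h at 37 °C. Formazan was dissolved in DMSO and absorbance read at 550 nm. Three independent experiments.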

Series [4] is filed under the species Danio rerio. Briefly: Toxicity in zebrafish embryo assessed as reduction in embryo survival up to 50 uM. The format is organism-based. The conditions noted are these: in vivo.
The species named for series [5] is Danio rerio. Briefly: Antiangiogenic activity in Tg(fli:eGFP) zebrafish embryo assessed as effect on phynotypic changes at 6.25 to 12.5 uM after 72 hrs post fertilization by fluorescence microscopic analysis. The format is functional, organism-based. In a few lines: (§2)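 Tg(fli1:eGFP) zebrafish embryos were selected at 48 hpf, 20–25 per well, and exposed to bile acids at 6.25, 12.5 and 25 μM in embryo water from DMSO stocks. Vehicle was 0.1% DMSO. At 72 hpf the solutions were replaced with fresh embryo water. Embryos were anesthetized with tricaine and imaged by stereo and fluorescence microscopy for sub-intestinal vessel sprouting and branching. Two experiments, 50 embryos per group.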

For series [6], the species on record is Danio rerio. Put plainly: Antiangiogenic activity in Tg(fli:eGFP) zebrafish embryo assessed as abnormality in vasculature in developing embryos at 25 uM after 72 hrs post fertilization by fluorescence microscopic analysis. The format is functional, organism-based. The note with it: 12.5 uM, in the assay text read “12.5 uM” for “25 uM”. In a few lines:
as §2

The species entered for series [7] is Danio rerio. Briefly: Pro-angiogenic activity in Tg(fli:eGFP) zebrafish embryo assessed as thickening of vessels at 6.25 uM after 72 hrs post fertilization by fluorescence microscopic analysis. The format is functional, organism-based. The method, boiled down:
as §2

The species named for series [8] is Danio rerio. Put plainly: Toxicity in Tg(fli:eGFP) zebrafish embryo assessed as embryo death at 25 uM after 72 hrs post fertilization by fluorescence microscopic analysis. The note with it: in vivo. The format is organism-based. The method, boiled down:
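Tg(fli1:eGFP) embryos selected at 48 hpf, 20–25 per well, raised at 28.5 °C. Bile acids (DMSO stock, diluted in embryo water) given at 6.25, 12.5 or 25 μM; 0.1% DMSO as vehicle control. Solutions replaced with fresh water at 72 hpf, embryos anaesthetised with tricaine and sub-intestinal vessels imaged by fluorescence. Scored as percentage of embryos; two experiments, 50 embryos/group.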

The species entered for series [9] is Danio rerio. Briefly: Antiangiogenic activity in Tg(fli:eGFP) zebrafish embryo assessed as vascular modification by measuring formation of irregular pattern of branches at 12.5 uM after 72 hrs post fertilization by fluorescence microscopic analysis. The format is functional, organism-based. In a few lines: as §2
The species entered for series [10] is Danio rerio. Briefly: Pro-angiogenic activity in Tg(fli:eGFP) zebrafish embryo assessed as sprouting of vessels at 6.25 uM after 72 hrs post fertilization by fluorescence microscopic analysis. The format is functional, organism-based. The method, boiled down:
as §2

For series [11], the system named is HUVEC. Briefly: Cytotoxicity against HUVEC assessed as cell death after 24 hrs by MTT assay relative to control. The conditions noted are these: human.
In series [12] the test system is HUVEC. Briefly: Decrease in VEGFR2 m-RNA expression in HUVEC at 12.5 uM after 12 to 24 hrs by RT-qPCR analysis relative to control. The format is functional, Homo sapiens. In a few lines: (§3)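 HUVECs treated with 12.5 μM bile acid or DMSO for 12 and 24 h. Total RNA extracted and 1 μg reverse-transcribed. SYBR-green qPCR for VEGFR1/VEGFR2: 95 °C 10 min, then 40 cycles of 95 °C 5 s / 60 °C 30 s. ΔΔCT normalised to GAPDH and expressed as fold change over control; repeated twice.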
(In general: Quantitative PCR measures a nucleic acid by following its amplification.)

The subject of series [13] is HUVEC. Put plainly: Antiangiogenic activity in HUVEC assessed as inhibition of endothelial tube formation at 12.5 to 25 uM after overnight incubation by inverted microscopic analysis. The note with it: Homo sapiens. The format is functional, cell-based. The method, boiled down: (§4)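 Wells coated with Matigel:plain EBM-2 (1:1). HUVECs added at 2 × 10⁵ cells/well with bile acid (12.5 or 25 μM) or vehicle and left overnight. Bright-field images at 10× from five fields per well; nodes and tube lengths counted. Triplicate, three independent experiments; one-way ANOVA with Dunnett's test.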

Series [14] relates to HUVEC. Briefly: Antiangiogenic activity in HUVEC assessed as decrease in tube length at 12.5 uM after overnight incubation by inverted microscopic analysis. The format is functional, cell-based. The conditions noted are these: Homo sapiens. In a few lines:
as §4

The subject of series [15] is HUVEC. Put plainly: Decrease in VEGFR1 m-RNA expression in HUVEC at 12.5 uM after 12 to 24 hrs by RT-qPCR analysis relative to control. The format is functional, Homo sapiens. In a few lines:
as §3

Series [16] is filed under the species Danio rerio. Briefly: Toxicity in Tg(fli:eGFP) zebrafish embryo assessed as embryo death at 3 uM after 72 hrs post fertilization by fluorescence microscopic analysis. The format is organism-based. The note with it: in vivo.
Series [17] relates to HUVEC. Put plainly: Antimigratory activity in HUVEC assessed as reduction in wound healing at 12.5 uM after 18 to 24 hrs by phase contrast microscopic analysis. The format is functional, cell-based. The note with it: Homo sapiens. The method, boiled down: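 HUVECs grown to a confluent monolayer in 12-well plates and serum-deprived overnight. Scratched with a p200 tip, washed with DPBS, then given complete EBM-2 with 12.5 μM bile acid or DMSO vehicle. Imaged from a marked reference point at 0 h and after 18–24 h (phase contrast, 10×); percentage of migrated cells versus control. Triplicate; Dunnett's test.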

The subject of series [18] is HUVEC. Briefly: Cytotoxicity against HUVEC assessed as cell death at 100 uM after 24 hrs by MTT assay relative to control. The format is cell-based. The note with it: human. In a few lines: as §1
Series [19] concerns HUVEC. Briefly: Antiangiogenic activity in HUVEC assessed as decrease in number of nodes at 12.5 uM after overnight incubation by inverted microscopic analysis. The conditions noted are these: Homo sapiens. The format is functional, cell-based. In a few lines:
as §4

Series [20] relates to HUVEC. Put plainly: Antiangiogenic activity in HUVEC assessed as induction of irregular stress fiber formation at 12.5 uM after overnight incubation by FITC-conjugated phalloidin staining based confocal microscopic analysis. The conditions noted are these: Homo sapiens. The format is functional, cell-based. The method, boiled down:
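HUVECs grown to 70% confluency on coverslips and treated with bile acids overnight. Fixed in 4% paraformaldehyde for 5 min and blocked with 1% BSA/0.1% Triton X-100 for 2 h. Stained with anti-VE-cadherin (1:200, 4 °C overnight) plus Alexa-488 secondary, FITC-phalloidin (1:100) for F-actin, and DAPI. Confocal imaging; repeated twice.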

Series [21] concerns HUVEC. Briefly: Cytotoxicity against HUVEC assessed as reduction in cell viability at >25 uM after 24 hrs by MTT assay. The format is cell-based. The conditions noted are these: human. In a few lines:
as §1

For series [22], the species on record is Danio rerio. Briefly: Toxicity in zebrafish embryo assessed as reduction in embryo survival at 3.25 uM. The format is organism-based. The note with it: in vivo.

As to `C[C@H](CCC(=O)O)[C@H]1CC[C@H]2[C@@H]3[C@H](O)C[C@@H]4C[C@H](O)CC[C@]4(C)[C@H]3C[C@H](O)[C@]12C` [CHOLIC ACID], the Activity entry in series [1], in series [3] and in [4] was “Non-Toxic” throughout. The result in series [2] was Active. Also, the outcome in series [5] was inactive.
For `C[C@H](CCC(=O)O)[C@H]1CC[C@H]2[C@@H]3CC[C@@H]4C[C@H](O)CC[C@]4(C)[C@H]3C[C@H](O)[C@]12C` [DEOXYCHOLIC ACID], the result in series [6], in series [7], in series [2], in [9] and in series [10] was Active. For the same compound, the Activity entry in series [1] is given as “Non-Toxic”; in series [8] it was “Toxic”; in [3], “Non-Toxic”; in series [4], “Non-Toxic”.
As for `C[C@H](CCC(=O)O)[C@H]1CC[C@H]2[C@@H]3CC[C@@H]4C[C@H](O)CC[C@]4(C)[C@H]3CC[C@]12C` [LITHOCHOLIC ACID], the Activity result in series [11] is on record as “Toxic”; in series [1] it was “Non-Toxic”; in [16] it was “Toxic”; in series [18] it was 75%; in [21] it was “Toxic”; in series [22], “Toxic”. Moreover, the “fold change (FC)” value in [12] and in [15] was 2 throughout. In addition, the outcome in series [13], in [14], in series [17], in series [19] and in [20] was Active.
